pEC50: −log10 of the molar value. The source made the active and inactive calls. No cut-off for these calls is given here. *1 amine or outer side, *2 acyl side, *3 side chain or, on linkers, in order; H or OH if unused. Where a SMILES comes first, the peptide text is derived from it. [ ]: non-standard residue; d: D form. X2 = COc1cc([C@@H]2c3[nH]c4ccccc4c3C[C@@H](C(=O)[*:2])N2[*:1])ccc1O; X3 = COc1ccc([C@@H]2c3[nH]c4ccccc4c3C[C@@H](C(=O)[*:2])N2[*:1])cc1; X1 = O=C([C@@H]1Cc2c([nH]c3ccccc23)[C@@H](c2ccccc2O)N1[*:1])[*:2]

By pEC50 is commonly meant the EC50 on a negative log10 scale, so that one unit is a factor of ten.

The subject of one experiment is Rattus norvegicus. Briefly: Antithrombotic activity in Wistar rat assessed as reduction of dry thrombus weight at 10 umol/kg. The experiment is classed as functional, organism-based.
For experiment [1], the system named is PC-12. Briefly: Antioxidant activity in rat PC12 cells assessed as protection against nitric oxide-induced reduction of cell viability pretreated 1 he before nitric oxide challenge incubated for 1 hr followed by washout measured after 14 hrs by MTT assay. It is filed as functional, cell-based. The essentials: (§1)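 PC12 cells were grown in DMEM with 10% heat-inactivated horse serum and 5% FBS, then seeded at 20,000/well on poly-lysine. After 24 h, cells were pretreated with compound at five concentrations for 1 h. Damage was 1 h with: NO, 2 mM sodium nitroprusside; H₂O₂, 1 mM; ·OH, H₂O₂/Fe(II). Medium was replaced, and MTT survival was read after 14 h. EC50 was derived.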
A general note: Tetrazolium dyes change colour on reduction, which living cells bring about.

Experiment [2] relates to PC-12. Briefly: Antioxidant activity in rat PC12 cells assessed as protection against hydrogen peroxide-induced reduction of cell viability pretreated 1 he before […] incubated for 1 hr followed by washout measured after 14 hrs by MTT assay. The experiment is classed as functional, cell-based. Put shortly:
as §1

The subject of experiment [3] is PC-12. Briefly: Antioxidant activity in rat PC12 cells assessed as protection against hydroxyl radical-induced reduction of cell viability pretreated 1 he before […] incubated for 1 hr followed by washout measured after 14 hrs by MTT assay. It is filed as functional, cell-based. Put shortly: as §1

Take `COc1ccc([C@H]2N[C@H](C(=O)NCC(=O)N[C@@H](CCCNC(=N)N)C(=O)N3CCC[C@H]3C(=O)N[C@@H](C)C(=O)N[C@@H](CCCCN)C(=O)O)Cc3c2[nH]c2ccccc32)cc1` (H-[X3]GRPAK-OH): the result with Rattus norvegicus was Active. Regarding `C[C@H](N)C(=O)N[C@@H](CCCN=C(N)N)C(=O)N1CCC[C@H]1C(=O)N[C@@H](C)C(=O)N[C@@H](CCCCN)C(=O)O` (H-ARPAK-OH), the result in the experiment on Rattus norvegicus was Active. For the compound `COc1cc([C@H]2N[C@H](C(=O)O)Cc3c2[nH]c2ccccc32)ccc1O`, the figures for the pEC50 in the experiment with PC-12 [1], in the experiment on PC-12 [2] and in the experiment on PC-12 [3] were 4.11, 4.42 and 4.14, respectively. `COc1ccc([C@H]2N[C@H](C(=O)N[C@@H](C)C(=O)N[C@@H](CCCNC(=N)N)C(=O)N3CCC[C@H]3C(=O)N[C@@H](C)C(=O)N[C@@H](CCCCN)C(=O)O)Cc3c2[nH]c2ccccc32)cc1` (H-[X3]ARPAK-OH): the result in the experiment on Rattus norvegicus was Active.

As to `O=C(O)[C@@H]1Cc2c([nH]c3ccccc23)[C@@H](c2ccccc2O)N1`, the pEC50 was 4.11 in the experiment on PC-12 [1], 4.42 in the experiment on PC-12 [2] and 4.14 in the experiment with PC-12 [3]. `COc1cc([C@H]2N[C@H](C(=O)N[C@@H](C)C(=O)N[C@@H](CCCNC(=N)N)C(=O)N3CCC[C@H]3C(=O)N[C@@H](C)C(=O)N[C@@H](CCCCN)C(=O)O)Cc3c2[nH]c2ccccc32)ccc1O` (H-[X2]ARPAK-OH): the outcome in the experiment with Rattus norvegicus was Active. As to `C[C@H](NC(=O)[C@@H]1CCCN1C(=O)[C@H](CCCN=C(N)N)NC(=O)CN)C(=O)N[C@@H](CCCCN)C(=O)O` (H-GRPAK-OH), the outcome in the experiment with Rattus norvegicus was Active. For `COc1ccc([C@H]2N[C@H](C(=O)O)Cc3c2[nH]c2ccccc32)cc1`, the results for the pEC50 in the experiment with PC-12 [1], with PC-12 [2] and with PC-12 [3] were 4.11, 4.42 and 4.14, respectively.

On to `C[C@H](NC(=O)[C@@H]1Cc2c([nH]c3ccccc23)[C@@H](c2ccccc2O)N1)C(=O)N[C@@H](CCCNC(=N)N)C(=O)N1CCC[C@H]1C(=O)N[C@@H](C)C(=O)N[C@@H](CCCCN)C(=O)O` (H-[X1]ARPAK-OH), for which the result with Rattus norvegicus was Active. Take `C[C@H](NC(=O)[C@@H]1CCCN1C(=O)[C@H](CCCNC(=N)N)NC(=O)CNC(=O)[C@@H]1Cc2c([nH]c3ccccc23)[C@@H](c2ccccc2O)N1)C(=O)N[C@@H](CCCCN)C(=O)O` (H-[X1]GRPAK-OH): the result with Rattus norvegicus was Active.

For the compound `COc1cc([C@H]2N[C@H](C(=O)NCC(=O)N[C@@H](CCCNC(=N)N)C(=O)N3CCC[C@H]3C(=O)N[C@@H](C)C(=O)N[C@@H](CCCCN)C(=O)O)Cc3c2[nH]c2ccccc32)ccc1O` (H-[X2]GRPAK-OH), the outcome in the experiment with Rattus norvegicus was Active.

The record behind these values is ChEMBL document CHEMBL1770118, “A new class of β-carboline alkaloid-peptide conjugates with therapeutic efficacy in acute limb ischemia/reperfusion injury” (Eur J Med Chem, 2011).
